{"source": "ChEMBL document CHEMBL1143933", "about": "“Synthesis, dopaminergic profile, and molecular dynamics calculations of N-aralkyl substituted 2-aminoindans” (Bioorg Med Chem, 2008)", "format_in_all_cases": "functional, organism-based", "key": {"Rattus norvegicus [1]": {"tested_on": "Rattus norvegicus", "test": "Natriuretic effect in icv dosed Sprague-Dawley rat assessed as increase in sodium excretion after 6 hrs", "method_in_brief": "(§1)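 Adult male Sprague-Dawley rats (220–280 g) fitted with a cannula in the left lateral cerebroventricle under pentobarbital (40 mg/kg, ip), then allowed at least 3 days of recovery. Single ICV injection of 50 µg/10 µl, or vehicle NaCl 0.9%. Oral water load of 20 ml/kg, then individual metabolic cages. Urine collected at 3 and 6 h, with the bladder emptied at 6 h. Sodium measured by flame photometry. N = 6–8 per group; two-way ANOVA with Newman–Keuls.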"}, "Rattus norvegicus [2]": {"tested_on": "Rattus norvegicus", "test": "Induction of stereotyped behavior in icv dosed Sprague-Dawley rat", "method_in_brief": "(§2)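 Cannula placed in the right lateral ventricle under pentobarbital (40 mg/kg, ip) at 0.40 mm bregma, 1.1 mm lateral, 2.2 mm ventral. After 3 days, compound (0.6 or 6.0 µg/5 µl, or 50 µg/5 µl) or 0.9% NaCl infused at 0.5 µl/min. Starting 5 min later, behavior observed for 45 min in Plexiglas chambers. Gnawing recorded by computer at 4.5 min intervals. Four rats per measurement; ANOVA with Duncan's test.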"}, "Rattus norvegicus [3]": {"tested_on": "Rattus norvegicus", "test": "Diuretic effect in icv dosed Sprague-Dawley rat assessed as increase in urine volume after 6 hrs", "method_in_brief": "as §1"}, "Rattus norvegicus [4]": {"tested_on": "Rattus norvegicus", "test": "Natriuretic effect in icv dosed Sprague-Dawley rat assessed as increase in sodium excretion after 3 hrs", "method_in_brief": "as §1"}, "Rattus norvegicus [5]": {"tested_on": "Rattus norvegicus", "test": "Inhibition of dopamine-induced diuresis in icv dosed Sprague-Dawley rat", "method_in_brief": "(§3)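 Male Sprague-Dawley rats (220–280 g) with a left lateral ventricle cannula. ICV pretreatment of 50 µg/5 µl, or vehicle 5 µl, given 15 min before ICV dopamine (100 µg/5 µl) or saline, then oral water 20 ml/kg. Urine volume and sodium (flame photometry) measured over 3 h and 6 h collections. N = 6–8; two-way ANOVA with Newman–Keuls.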"}, "Rattus norvegicus [6]": {"tested_on": "Rattus norvegicus", "test": "Inhibition of dopamine-induced natriuresis in icv dosed Sprague-Dawley rat", "method_in_brief": "as §3"}, "Rattus norvegicus [7]": {"tested_on": "Rattus norvegicus", "test": "Reduction of apomorphine-induced stereotyped behavior in Sprague-Dawley rat at 0.6 ug/ul, icv", "method_in_brief": "(§4)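 Rats cannulated in the right lateral ventricle. ICV infusion of 0.6 or 6.0 µg/5 µl, or 0.9% NaCl, at 0.5 µl/min. Apomorphine HCl (1 mg/kg) given 1 min before observation began. Stereotyped gnawing recorded by computer at 4.5 min intervals for 45 min. Four rats per measurement; means ± SEM; ANOVA with Duncan's multiple range test.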"}, "Rattus norvegicus [8]": {"tested_on": "Rattus norvegicus", "test": "Reduction of apomorphine-induced stereotyped behavior in Sprague-Dawley rat at 6 ug/ul, icv", "method_in_brief": "as §4"}, "Rattus norvegicus [9]": {"tested_on": "Rattus norvegicus", "test": "Induction of stereotyped behavior in Sprague-Dawley rat at 6 ug/ul, icv", "method_in_brief": "as §2"}, "Rattus norvegicus [10]": {"tested_on": "Rattus norvegicus", "test": "Induction of stereotyped behavior in Sprague-Dawley rat at 0.6 ug/ul, icv", "method_in_brief": "as §2"}}, "note": "The source made the active and inactive calls. No cut-off for these calls is given here."}
{"smiles": "CCC(C)NC1Cc2ccc(O)c(O)c2C1", "note": "(configuration not stated)", "values": [{"measurement": "Activity", "setting": "Rattus norvegicus [1]", "value": "Active"}, {"measurement": "Activity", "setting": "Rattus norvegicus [2]", "value": "Active"}, {"measurement": "Activity", "setting": "Rattus norvegicus [3]", "value": "Active"}]}
{"smiles": "CC(Cc1ccc(O)c(O)c1)NC1Cc2ccc(O)c(O)c2C1", "note": "(configuration not stated)", "values": [{"measurement": "Activity", "setting": "Rattus norvegicus [4]", "value": "inactive"}, {"measurement": "Activity", "setting": "Rattus norvegicus [5]", "value": "Active"}, {"measurement": "Activity", "setting": "Rattus norvegicus [6]", "value": "Active"}, {"measurement": "Activity", "setting": "Rattus norvegicus [1]", "value": "inactive"}, {"measurement": "Activity", "setting": "Rattus norvegicus [7]", "value": "Active"}, {"measurement": "Activity", "setting": "Rattus norvegicus [8]", "value": "Active"}, {"measurement": "Activity", "setting": "Rattus norvegicus [9]", "value": "inactive"}, {"measurement": "Activity", "setting": "Rattus norvegicus [10]", "value": "inactive"}, {"measurement": "Activity", "setting": "Rattus norvegicus [3]", "value": "inactive"}]}
